Data on three molecules can be found in ChEMBL document CHEMBL3232848, “Design and synthesis of high affinity inhibitors of Plasmodium falciparum and Plasmodium vivax N-myristoyltransferases directed by ligand efficiency dependent lipophilicity (LELP)” (J Med Chem, 2014).

The test system of one data set is Plasmodium berghei. The data set can be described thus: Antimicrobial activity against Plasmodium berghei sporozoites infected in 12 hrs compound pretreated human HepG2 cells assessed as reduction in viability of exoerythrocytic forms measured after 48 hrs of incubation by luciferase bioluminescence assay. Format: functional, organism-based. The gist of the method:
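HepG2-A16-CD81EGFP cells expressing GFP-CD81 were grown in DMEM with 10% FCS, glutamine and penicillin/streptomycin at 37 °C, 5% CO2. They were seeded at 3000 cells/well 24 h before infection. Cells were pretreated 12 h with a 12-point dilution series, then infected with luciferase-expressing P. berghei sporozoites (1000/well). Exoerythrocytic form viability was read by bioluminescence after 48 h. EC50 came from a four-parameter variable-slope fit, mean of two determinations.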

A short description of data set [1]: Cytotoxicity against human HepG2 cells after 72 hrs by MTS assay. Format: cell-based. As to conditions: read-out: LD50. The gist of the method: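 HepG2 cells grown in DMEM with 10% FBS and penicillin/streptomycin, 37 °C, 5% CO2, seeded at 5000 cells/well. Seven-point dilution series in medium from a 50 mM DMSO stock; DMSO/medium and puromycin control wells. Incubated 72 h, then MTS/PMS added for 4 h and read at 490 nm. LD50 by nonlinear regression, mean of six determinations.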

In data set [2] the test system is Plasmodium falciparum. The experiment in a line: Antimicrobial activity against blood-stage Plasmodium falciparum 3D7 assessed as inhibition of [3H]hypoxanthine incorporation after 48 hrs by liquid scintillation counting. Type of data set: functional, organism-based.
In data set [3] the test system is Plasmodium falciparum. The data set can be described thus: Antimicrobial activity against blood-stage Plasmodium falciparum NF54 assessed as inhibition of [3H]hypoxanthine incorporation after 48 hrs by liquid scintillation counting. Type of data set: functional, organism-based. The gist of the method: (§1)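 Modified Desjardins method. Drug was serially diluted 2-fold, and infected blood was added at 0.3% parasitemia and 2.5% hematocrit. Uninfected blood and drug-free wells served as controls. Plates were held at 37 °C under 93% N2, 4% CO2, 3% O2. After 48 h, [3H]hypoxanthine (0.5 μCi/well) was added for a further 24 h, then cells were harvested and scintillation counted. Counts were taken as % of untreated controls, with IC50 by logit regression.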

Data set [4] deals with Plasmodium falciparum. The experiment in a line: Antimicrobial activity against blood-stage Plasmodium falciparum K1 assessed as inhibition of [3H]hypoxanthine incorporation after 48 hrs by liquid scintillation counting. Type of data set: functional, organism-based. The gist of the method: as §1
Data set [5] concerns Plasmodium falciparum. The experiment in a line: Antimicrobial activity against blood-stage Plasmodium falciparum Dd2 assessed as inhibition of [3H]hypoxanthine incorporation after 48 hrs by liquid scintillation counting. Type of data set: functional. The gist of the method:
as §1

Data set [6] can be described thus: Inhibition of human N-myristoyltransferase using H-Gly-Ser-Asn-Lys-Ser-Lys-Pro-Lys-NH2 as substrate by CPM fluorescence assay. The gist of the method: (§2)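 IC50 values (mean of two or more determinations) were converted to Ki by Cheng–Prusoff using substrate concentration and Km. For PfNMT, Km was 3.64 μM and substrate was 4.00 μM. The human enzyme values refer to HsNMT1.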

Data set [7] concerns the target T1, Glycylpeptide N-tetradecanoyltransferase (Plasmodium falciparum (isolate 3D7), UniProt Q8ILW6).
T1 sequence (Q8ILW6 whole entry): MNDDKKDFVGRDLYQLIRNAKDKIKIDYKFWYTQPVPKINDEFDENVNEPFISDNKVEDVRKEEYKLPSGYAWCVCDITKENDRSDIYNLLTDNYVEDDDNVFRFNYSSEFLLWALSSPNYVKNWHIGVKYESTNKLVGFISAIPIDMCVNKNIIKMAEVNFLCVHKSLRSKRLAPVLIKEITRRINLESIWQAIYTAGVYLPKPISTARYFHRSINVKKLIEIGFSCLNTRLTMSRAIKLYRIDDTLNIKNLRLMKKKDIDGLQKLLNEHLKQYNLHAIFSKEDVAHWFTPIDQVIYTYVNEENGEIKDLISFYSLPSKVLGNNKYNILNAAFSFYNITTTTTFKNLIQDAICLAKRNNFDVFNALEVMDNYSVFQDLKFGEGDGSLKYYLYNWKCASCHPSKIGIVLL
The data set can be described thus: Inhibition of Plasmodium falciparum N-myristoyltransferase by CPM fluorescence assay. The gist of the method: as §2

Data set [8] can be described thus: Inhibition of Plasmodium vivax N-myristoyltransferase by CPM fluorescence assay. The gist of the method:
as §2

The subject of data set [9] is Plasmodium falciparum. The experiment in a line: Antimicrobial activity against late stage trophozoite form of Plasmodium falciparum 3D7 infected in RBCs after 48 hrs by SYBR green viability assay. Particulars: 3D7, 96 h, in the assay text read “after 96 hrs” for “after 48 hrs”. Format: functional, organism-based. The gist of the method:
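Synchronous 3D7 late trophozoites (33–36 h) were used at 0.1–0.2% parasitemia and 2% hematocrit in washed, buffy-coat-free RBCs, in RPMI 1640 with Albumax, gentamycin and L-glutamine. Seven dilutions from 10.0 to 0.014 μM were run in duplicate at 37 °C under 5% CO2, 5% O2, 90% N2. Drug was replaced at 48 h and incubation continued to 96 h. Read-out was SYBR Green I in saponin/Triton lysis buffer, then fluorescence converted to % growth.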

A short description of data set [10]: Aqueous solubility of the compound. Type of data set: physicochemical.
Data set [11] in a line: Selectivity ratio of Ki for human N-myristoyltransferase to Ki for Plasmodium falciparum N-myristoyltransferase.
Data set [12] can be described thus: Selectivity ratio of Ki for human N-myristoyltransferase to Ki for Plasmodium vivax N-myristoyltransferase.
For data set [13], the system named is Plasmodium falciparum. The data set can be described thus: Ratio of EC50 for blood-stage Plasmodium falciparum Dd2 to EC50 for blood-stage Plasmodium falciparum NF54. Format: functional.
Data set [14] is described as follows: Selectivity ratio of LD50 for human HepG2 cells to EC50 for blood-stage Plasmodium falciparum 3D7. Format: ADME, cell-based. Particulars: read-out: Ratio LD50/EC50.
The nature of data set [15]: Selectivity ratio of LD50 for human HepG2 cells to EC50 for blood-stage Plasmodium falciparum NF54. Particulars: read-out: Ratio LD50/EC50. Type of data set: ADME, cell-based.
Data set [16] can be described thus: Selectivity ratio of LD50 for human HepG2 cells to EC50 for blood-stage Plasmodium falciparum K1. Type of data set: ADME, cell-based. Particulars: read-out: Ratio LD50/EC50.
Data set [17] can be described thus: Selectivity ratio of LD50 for human HepG2 cells to EC50 for blood-stage Plasmodium falciparum Dd2. Type of data set: ADME, cell-based. As to conditions: read-out: Ratio LD50/EC50.

Structures are written as SMILES. A value given as a limit tells only on which side of the number the result lay.

As to `O=C1C(O)=C([C@H]2CC[C@H](c3ccc(Cl)cc3)CC2)C(=O)c2ccccc21` [ATOVAQUONE], the concentration for a half-maximal effect (EC50) in the data set with Plasmodium berghei worked out at 0.0005 µM. Besides, in data set [1], the CC50 at 72 h was > 10 µM.

As to `CCN(CC)CCCC(C)Nc1ccnc2cc(Cl)ccc12` (stereo unspecified) [CHLOROQUINE], the EC50 is 0.006 µM in the data set with Plasmodium falciparum [2]; 0.013 µM in the data set with Plasmodium falciparum [3]; 0.255 µM in the data set with Plasmodium falciparum [4]; 0.328 µM in the data set with Plasmodium falciparum [5]; > 10 µM in the data set with Plasmodium berghei.

With `Cc1nn(C)c(C)c1Cc1nnc(-c2sc3ccccc3c2OC2CCNCC2)o1`, the Ki in data set [6] amounted to 0.06 µM; in data set [7], 0.008 µM; in data set [8], 0.002 µM. The same molecule yielded an IC50 in [7] of 0.017 µM. Also, the concentration for a half-maximal effect (EC50) in the data set on Plasmodium falciparum [9] is 0.302 µM; in the data set on Plasmodium falciparum [2], 0.302 µM; with Plasmodium falciparum [3], 0.232 µM; in the data set on Plasmodium falciparum [4], 0.339 µM; in the data set on Plasmodium falciparum [5], 0.916 µM; in the data set with Plasmodium berghei, 0.372 µM. In data set [1], the CC50 at 72 h was 12.3 µM. Further, in data set [10], the solubility was > 8 mM. Also, the Ratio Ki in data set [11] is 8; in data set [12] it was 30. Moreover, in the data set on Plasmodium falciparum [13], the “Ratio EC50” value is recorded as <4. For the same molecule, the selectivity ratio in [14] is ≤ 40; in [15], ≤ 40; in data set [16], ≤ 40; in [17], 14.
